Screening data: PubChem BioAssay, several laboratories
A selection: hits, their analogues and other compounds. The true share with any hit is near 1.8%.
TRAIL sens C8 – viability loss with TRAIL in NB7+C8 cells, primary screen, TRAIL sensitizer project, cell-based, ATPlite luminescence | 1% of 360,000 active | inhibition (viability loss, TRAIL sensitization), % at 10 µM;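 active means compounds causing at least 50% loss of cell viability in the single-dose screen, relative to plate controls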
PPC-1+TRAIL kill – compounds killing PPC-1 cancer cells with TRAIL present, primary screen, TRAIL potentiator project, ATPLite luminescence, uHTS | cell killing (% activity), % at 4 µM or 5 µM | 0.41% of 220,000 active | PPC-1 cells + TRAIL, ATPLite viability luminescence;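 active means cell killing above 50% in the first pass at 4 µM, then a duplicate retest at 5 µM averaging 50% or more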;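 further: plate controls were cells with TRAIL plus DMSO for no effect and medium-only wells lacking cells for full effect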
STAT3 inh-1 – IL-6 driven STAT3 reporter inhibitors, primary screen, U3A cells, luciferase, luminescence, MLSCN library | IL-6 STAT3-luciferase reporter; host cell line lacks STAT1 | inhibition, % at 5.5 µM | 0.89% of 190,000 active;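 active means inhibition above the mean inhibition across all screened compounds plus 3 SD, cut at about 44% in these data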;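 further: 0% = DMSO only wells and 100% = 100 µM nifuroxazide control wells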
STAT1 blocker – STAT1 signaling inhibitors, primary screen, cell-based, HTS, luciferase reporter; inhibition, % at 5.5 µM; 0.35% of 200,000 active; NIH 3T3 STAT1-luciferase reporter, IFN-gamma, luminescence;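 active means inhibition above a set limit, the mean inhibition across all tested compounds plus 3 SD, cut at about 34% in these data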;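 further: 0% = IFN-gamma with DMSO and 100% = IFN-gamma with 300 µM nifuroxazide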
STAT3 act-1 – IL-6 driven STAT3 reporter potentiators, primary screen, U3A cells, luciferase, luminescence, MLSCN library | IL-6 STAT3-luciferase reporter; 100% = signal with IL-6 EC80 alone | activation (% of control), % at 5.6 µM | 0.91% of 190,000 active;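 active means activation above the screen-wide mean of compound activation plus 3 SD, cut at about 130% in these data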;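 further: 0% = background luminescence of wells with medium and substrate only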
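system = STAT3-luciferase reporter U3A cells | reagent = IL-6 stimulus at 33 ng/mL final | timing = 1 h compound pre-exposure, 6 h IL-6 stimulation, 37 °C | measured by = luminescence | evaluation = % activation versus median of IL-6-stimulated wells | control set = IL-6-only wells as 100% reference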
STAT3 inh-2 – STAT3 reporter inhibitors, retest of hits, confirmation, U3A cells, luciferase, luminescence; shares compounds with STAT3 inh-1; IL-6 STAT3 luciferase reporter; cell line lacks STAT1; inhibition, % at 5.7 µM; 45% of 1,200 active; AID 1265, 2008;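 active means inhibition above the hit cutoff computed for the primary STAT3 screen, cut at about 44% in these data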;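 further: 0% = IL-6 plus DMSO and 100% = IL-6 plus nifuroxazide control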
NFkB inh 2 – NF-kB reporter inhibitors in human cells, confirmation, counter-screen for STAT3 inhibitor project, cell-based, HEK293T, luciferase, TNF-alpha stimulus | 36% of 1,200 active | inhibition, % at 5.7 µM | TNF-alpha induced | shares compounds with STAT3 inh-1;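 active means inhibition above the mean of solvent-only control wells plus 3 SD, cutoff set per campaign, cut at about 13% in these data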;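 further: 0% = TNF-alpha with DMSO and 100% = TNF-alpha with MG high control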
STAT1 inh STAT3c – STAT1 reporter inhibitors, IFN-gamma induced, confirmation, counter-screen for STAT3 inhibitor project, cell-based, NIH 3T3, luciferase luminescence; 27% of 1,200 active; inhibition, % at 5.7 µM; shares compounds with STAT3 inh-1; NIH 3T3 STAT1-luciferase reporter;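 active means inhibition above the mean plus 3 SD of solvent-only control wells, limit set per screening run, cut at about 16% in these data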;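 further: 0% = DMSO with IFN-gamma and 100% = nifuroxazide control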
STAT3 act-2 – STAT3 reporter potentiators, retest of hits, confirmation, U3A cells, luciferase, luminescence; shares compounds with STAT3 act-1; IL-6 potentiation; U3A cells lack STAT1; 100 means same as IL-6 alone; potentiation (% of control), % at 5.7 µM; 64% of 1,200 active;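 active means percent activation of the STAT3 luciferase reporter above a set limit taken from the earlier primary screen, cut at about 130% in these data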;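 further: 0% = background signal of medium plus substrate and 100% = median of IL-6 with DMSO wells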
NFkB act STAT3ct – NF-kB reporter activators in human cells, counter-screen for STAT3 activator project; shares compounds with STAT3 act-1; NF-kappaB reporter activation; activation (% of control), % at 5.7 µM; 11% of 1,200 active; in the data active means activation above about 120%;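 further: reporter induced by TNF-alpha stimulation; 100% = median of stimulated DMSO wells and 0% = no signal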
STAT1 act – STAT1 reporter activators, IFN-gamma induced, counter-screen for STAT3 activator project, cell-based, NIH 3T3, luciferase luminescence | shares compounds with STAT3 act-1 | NIH 3T3 STAT1-luciferase reporter | activation (% of control), % at 5.7 µM | 13% of 1,200 active | AID 1318, 2008;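 active means activation above the solvent-only control well mean plus 3 SD, set per screening run, cut at about 120% in these data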;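 further: 100% = IFN-gamma with DMSO median signal so 100% means no change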
PPC-1 tox – cytotoxicity in PPC-1 cells, confirmation, cytotoxicity control for TRAIL apoptosis potentiator project, cell-based, ATP content luminescence | 50% of 1,200 active | cytotoxicity, % at 5 µM | PPC-1 viability, ATPlite luminescence, overnight | AID 1447, 2008 | shares compounds with PPC-1+TRAIL kill;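 active means reconfirmed compounds whose average cytotoxicity reaches 50% or more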;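 further: 0% = DMSO-treated cells and 100% = wells holding medium but no cells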
* = called active by the depositor; . = no result shown.

SMILES	TRAIL sens C8	PPC-1+TRAIL kill	STAT3 inh-1	STAT1 blocker	STAT3 act-1	STAT3 inh-2	NFkB inh 2	STAT1 inh STAT3c	PPC-1 tox	others
COc1ccc(/C=N/Nc2nc3ccccc3s2)cc1O	44	40	60*	-23	51	9	-17	-18	40
Cc1ccc(S(=O)(=O)N(C)C[C@H]2Oc3c(NC(=O)Nc4cccc5ccccc45)cccc3C(=O)N([C@@H](C)CO)C[C@@H]2C)cc1	-6	.	.	.	.	.	.	.	.
Cc1cc(NC(c2ccc(Cl)cc2)c2ccc3cccnc3c2O)no1 (stereo not given)	18	39	14	-5	94	.	.	.	36
Clc1ccc(-n2ncc3c(N4CCCCCC4)ncnc32)cc1	84*	63*	87*	2	29	71*	49*	12	68*
O=C(Nc1nc2ccccc2n1CCN1CCCCC1)c1ccc(Cl)cc1	.	-3	-18	0	122	.	.	.	.
C/C(=N\N1C(=O)c2ccccc2NC1c1ccco1)c1ccccc1O (stereo not given)	76*	46	46*	-18	65	17	-23	-99	50*
CCCCN1C2=NC(c3ccccc3)CN2c2ccccc21 (stereo not given)	7	.	.	.	.	.	.	.	.
CC(C)(C)c1ccc(CC(=O)N2CCC2(C)C(=O)NCc2ccc3c(c2)OCO3)cc1 (stereo not given)	-1	.	.	.	.	.	.	.	.
Cc1nc(-c2ccccc2)sc1C(=O)NN	-2	15	-6	-15	107	.	.	.	14
Cc1cc(C)nc(Nc2nc(C(N)Cc3ccc(Cl)cc3)cs2)n1 (stereo not given)	19	.	.	.	.	.	.	.	.
Cc1cc(N/N=C/c2ccccc2O)nc(-c2ccccc2O)n1	19	39	-10	6	106	.	.	.	.
COc1ccc2c(C)nc(Nc3nc(C)c(C)c(=O)[nH]3)nc2c1	12	-10	-31	-112	127	.	.	.	-12
Cc1ccc(Cn2ccsc2=NC(=O)COC(=O)c2ccc(NC(=O)CC#N)cc2)cc1	6	.	.	.	.	.	.	.	.
CCN1CCN(C(=O)c2cc3c(-c4ccc(Cl)cc4)nn(C)c3s2)CC1	6	-15	-51	12	152*	.	.	.	.	STAT3 act-2=134*;NFkB act STAT3ct=97;STAT1 act=91
O=C1c2ccccc2-c2nnc(-c3ccc(F)cc3)cc21	83*	78*	56*	-15	55	47*	19*	-14	79*
Cc1ccc(C(=O)n2c(=S)nc3ccccn32)cc1	.	91*	50*	-55	62	14	-31	-180	90*
c1csc(-c2nnc(-c3ccc(N4CCOCC4)cc3)o2)c1	51*	46	59*	-16	56	17	-26	-109	47
Cc1ccc(C(=O)Nc2ccc3nccnc3c2)cc1	76*	74*	52*	8	61	23	-23	-84	74*
Cc1ccc(NC(=O)N2CCc3ccccc32)cc1	63*	67*	56*	11	56	19	-3	-93	65*
Nc1ccc2oc(-c3cccc(Br)c3)nc2c1	20	20	16	-47	92	.	.	.	.
COc1ccc(-c2cc(C(=O)N/N=C/c3ccc4c(c3)OCO4)c3ccccc3n2)c(OC)c1	18	13	-3	-6	112	.	.	.	.
Cc1ccc(-c2nc3n(n2)Cc2ccccc2-3)cc1	86*	75*	49*	24	63	-1	18*	-37	74*
O=C1c2cc(Cl)ccc2-c2c(O)cc(Cl)cc21	17	.	.	.	.	.	.	.	.
CCOc1ccc(N2C(=O)CC(SCCN)C2=O)cc1 (stereo not given)	14	11	9	-20	98	.	.	.	11
Cc1ccnc(NC(=O)COc2ccccc2[N+](=O)[O-])c1	52*	44	48*	-12	64	17	-30	-101	52*
SMILES	TRAIL sens C8	PPC-1+TRAIL kill	STAT3 inh-1	STAT1 blocker	STAT3 act-1	STAT3 inh-2	NFkB inh 2	STAT1 inh STAT3c	PPC-1 tox	others
Cc1nc2ccc(-c3nc4ccccc4[nH]3)cc2[nH]1	45	40	46*	-26	64	9	-11	-87	38
O=C(COc1ccc(Cl)cc1Cl)Nc1ccc(Cl)cn1	65*	59*	66*	-43	48	33	-22	-94	59*
O=C(NC1=NCCS1)c1cc2ccccc2o1	58*	58*	64*	4	50	27	-10	-72	51*
O=C(Nc1ccc2c(c1)OCCO2)Nc1ccc2c(c1)OCO2	83*	73*	54*	30	58	4	-17	-95	73*
CCOC(=O)c1c(C)oc2c1c1c(c3ccccc32)OCN(Cc2ccccn2)C1	13	-9	-63	-7	150*	.	.	.	.	STAT3 act-2=126;NFkB act STAT3ct=99;STAT1 act=93
Cc1ccc2nc(-c3cccc(N)c3)oc2c1	74*	76*	55*	20	57	17	-10	-110	75*
CCN1CCN(c2ccc(N3CCN(C(=O)c4ccc(Br)o4)CC3)nn2)CC1	9	.	.	.	.	.	.	.	.
COc1ccc(C(CNS(=O)(=O)c2ccc(NC(C)=O)c(OC)c2)N2CCCCC2)cc1 (stereo not given)	-5	.	.	.	.	.	.	.	.
COc1ccc(S(=O)(=O)N[C@@H](CSCc2ccccc2)C(=O)O)cc1	5	.	.	.	.	.	.	.	.
CCc1ccc(-c2cc(N)n(-c3ccccc3)n2)cc1	46	43	20	-82	89	.	.	.	44
O=C1c2ccccc2C(=O)C1c1ccc2ccccc2n1	84*	84*	49*	-25	63	8	42*	-27	80*
